The values below come from ChEMBL document CHEMBL4251654, “Structure-based design of human immuno- and constitutive proteasomes inhibitors” (Eur J Med Chem, 2018).

Activity calls are given as the source filed them. No cut-off for these calls is given here. Where only a bound is given, the exact number is not on record here.

Chain of Proteasome Macropain subunit (Homo sapiens) (P49721 whole entry): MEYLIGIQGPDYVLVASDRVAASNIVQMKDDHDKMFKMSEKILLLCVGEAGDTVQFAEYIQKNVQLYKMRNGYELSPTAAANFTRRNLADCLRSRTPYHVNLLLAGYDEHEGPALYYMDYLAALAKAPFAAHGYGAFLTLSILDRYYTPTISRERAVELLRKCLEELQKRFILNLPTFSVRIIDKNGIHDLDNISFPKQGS

One test addresses T1, Proteasome Macropain subunit MB1 (Homo sapiens, UniProt P28074).
T1 sequence (P28074 whole entry): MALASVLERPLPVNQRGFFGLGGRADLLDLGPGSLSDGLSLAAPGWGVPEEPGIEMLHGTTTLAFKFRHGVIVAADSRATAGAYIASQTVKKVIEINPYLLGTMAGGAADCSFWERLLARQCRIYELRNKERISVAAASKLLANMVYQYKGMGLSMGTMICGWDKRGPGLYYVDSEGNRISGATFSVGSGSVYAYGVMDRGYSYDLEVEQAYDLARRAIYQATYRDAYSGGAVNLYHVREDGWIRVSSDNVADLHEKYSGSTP
As to the kind of experiment: Inhibition of human 20S constitutive proteasome beta-5 using Suc-LLVY-AMC as substrate incubated for 15 mins measured for 45 mins by fluorescence assay. The procedure, abridged: (§1)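 Human 20S cCP or iCP (0.3 nM) was exposed to compound (0.001-50 μM) for 15 min in pH 8 buffer of 20 mM Tris-HCl, 10% glycerol, 0.01% SDS, 2% DMSO. Suc-LLVY-AMC at 20 μM followed. Fluorescence (ex 360/em 460 nm) was read 45 min at 37 °C versus untreated enzyme.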
The IC50 is the concentration that gives 50% inhibition. A low value points to greater potency. Compound `C[C@H](NC(=O)[C@H](Cc1ccc(OCc2ccccc2)cc1)NC(=O)OC(C)(C)C)C(=O)N[C@@H](C[C@]1(O)C(=O)Nc2ccccc21)C(=O)NCCC1CCCCC1` registered an IC50 of 2.8 µM.

Compound `C[C@H](O)[C@@H](NC(=O)OCc1ccccc1)C(=O)N[C@@H](C[C@]1(O)C(=O)Nc2ccccc21)C(=O)NCc1ccccc1` showed an IC50 of 0.88 µM.

As to `COC(=O)CCNC(=O)[C@H](C[C@]1(O)C(=O)Nc2ccccc21)NC(=O)[C@H](C)NC(=O)[C@H](Cc1ccc(OCc2ccccc2)cc1)NC(=O)OC(C)(C)C`, half-maximal inhibition (IC50) required 64 µM.

A further test deals with T2, Proteasome subunit beta type-8 (Homo sapiens, UniProt P28062).
T2 sequence (P28062 whole entry): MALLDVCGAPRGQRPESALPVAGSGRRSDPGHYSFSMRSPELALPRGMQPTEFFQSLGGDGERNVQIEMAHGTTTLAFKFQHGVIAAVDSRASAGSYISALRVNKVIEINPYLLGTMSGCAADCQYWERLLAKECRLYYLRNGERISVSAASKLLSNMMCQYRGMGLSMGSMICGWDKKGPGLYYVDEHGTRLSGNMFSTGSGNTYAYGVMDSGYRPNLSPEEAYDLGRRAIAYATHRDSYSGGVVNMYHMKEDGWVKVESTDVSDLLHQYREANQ
In words: Inhibition of human 20S immunoproteasome beta-5 using Suc-LLVY-AMC as substrate incubated for 15 mins measured for 45 mins by fluorescence assay. The method in brief:
as §1
As to `C[C@H](NC(=O)[C@H](Cc1ccc(OCc2ccccc2)cc1)NC(=O)OC(C)(C)C)C(=O)N[C@@H](C[C@]1(O)C(=O)Nc2ccccc21)C(=O)NCCC1CCCCC1`, half-maximal inhibition (IC50) required 2.7 µM.

Turning to `C[C@H](O)[C@@H](NC(=O)OCc1ccccc1)C(=O)N[C@@H](C[C@]1(O)C(=O)Nc2ccccc21)C(=O)NCc1ccccc1`, the IC50 was 0.572 µM.

The target of a further test is T3, Proteasome Macropain subunit MB1 (Homo sapiens) (UniProt P28074).
T3 sequence (whole entry): T1 sequence (P28074 whole entry)
In words: Inhibition of human 20S constitutive proteasome beta-5 at 50 uM using Suc-LLVY-AMC as substrate incubated for 15 mins measured for 45 mins by fluorescence assay relative to control. The procedure, abridged:
as §1
As a reminder, the inhibition is the percentage by which the read-out fell short of the control. `C[C@H](NC(=O)[C@H](Cc1ccc(OCc2ccccc2)cc1)NC(=O)OC(C)(C)C)C(=O)N[C@@H](C[C@]1(O)C(=O)Nc2ccccc21)C(=O)NCCC1CCCCC1` gave an inhibition of more than 85%.

In turn, `C[C@H](O)[C@@H](NC(=O)OCc1ccccc1)C(=O)N[C@@H](C[C@]1(O)C(=O)Nc2ccccc21)C(=O)NCc1ccccc1` showed an inhibition of more than 85%.

`COC(=O)CCNC(=O)[C@H](C[C@]1(O)C(=O)Nc2ccccc21)NC(=O)[C@H](C)NC(=O)[C@H](Cc1ccc(OCc2ccccc2)cc1)NC(=O)OC(C)(C)C` returned an inhibition of more than 85%.

In a further test the target is T4, Proteasome subunit beta type-8 (Homo sapiens) (UniProt P28062).
T4 sequence (whole entry): T2 sequence (P28062 whole entry)
In words: Inhibition of human 20S immunoproteasome beta-5 at 50 uM using Suc-LLVY-AMC as substrate incubated for 15 mins measured for 45 mins by fluorescence assay relative to control. The procedure, abridged:
as §1
The compound `C[C@H](NC(=O)[C@H](Cc1ccc(OCc2ccccc2)cc1)NC(=O)OC(C)(C)C)C(=O)N[C@@H](C[C@]1(O)C(=O)Nc2ccccc21)C(=O)NCCC1CCCCC1` had an inhibition of more than 85%.

With `C[C@H](O)[C@@H](NC(=O)OCc1ccccc1)C(=O)N[C@@H](C[C@]1(O)C(=O)Nc2ccccc21)C(=O)NCc1ccccc1`, the inhibition is more than 85%.

Compound `COC(=O)CCNC(=O)[C@H](C[C@]1(O)C(=O)Nc2ccccc21)NC(=O)[C@H](C)NC(=O)[C@H](Cc1ccc(OCc2ccccc2)cc1)NC(=O)OC(C)(C)C` came in with an inhibition of 31%.

The target in another test is T5, Proteasome subunit beta type-9 (Homo sapiens, UniProt P28065).
T5 sequence (P28065 whole entry): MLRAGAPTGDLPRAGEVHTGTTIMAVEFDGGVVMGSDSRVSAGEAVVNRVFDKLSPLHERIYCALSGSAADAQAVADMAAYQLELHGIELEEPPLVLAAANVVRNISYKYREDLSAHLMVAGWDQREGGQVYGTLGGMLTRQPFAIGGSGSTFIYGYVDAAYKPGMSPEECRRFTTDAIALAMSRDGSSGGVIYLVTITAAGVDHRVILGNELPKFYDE
In words: Inhibition of human 20S immunoproteasome beta-1 using Ac-PAL-AMC as substrate incubated for 15 mins measured for 45 mins by fluorescence assay. The procedure, abridged: (§2)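 Human 20S immunoproteasome (0.3 nM) was given 15 min with compound (0.001-50 μM) in pH 8 buffer of 20 mM Tris-HCl, 10% glycerol, 0.01% SDS, 2% DMSO. Ac-PAL-AMC at 50 μM was the substrate. Fluorescence (ex 360/em 460 nm) was followed 45 min at 37 °C relative to control.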
For the compound `C[C@H](NC(=O)[C@H](Cc1ccc(OCc2ccccc2)cc1)NC(=O)OC(C)(C)C)C(=O)N[C@@H](C[C@]1(O)C(=O)Nc2ccccc21)C(=O)NCCC1CCCCC1`, the IC50 was found to be 3.5 µM.

Turning to `C[C@H](O)[C@@H](NC(=O)OCc1ccccc1)C(=O)N[C@@H](C[C@]1(O)C(=O)Nc2ccccc21)C(=O)NCc1ccccc1`, the IC50 worked out at 24.6 µM.

In another test the target is T6, Proteasome component C5 (Homo sapiens) (UniProt P20618).
T6 sequence (whole entry): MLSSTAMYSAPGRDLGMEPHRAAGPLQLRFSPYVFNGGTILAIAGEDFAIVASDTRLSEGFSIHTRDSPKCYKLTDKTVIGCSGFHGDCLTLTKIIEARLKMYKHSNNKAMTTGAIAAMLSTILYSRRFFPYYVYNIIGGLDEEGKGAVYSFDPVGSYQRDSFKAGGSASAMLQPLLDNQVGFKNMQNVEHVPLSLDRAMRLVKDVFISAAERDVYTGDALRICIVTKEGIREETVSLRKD
In words: Inhibition of human 20S constitutive proteasome beta-1 at 50 uM using Z-LLE-betaNA as substrate incubated for 15 mins measured for 45 mins by fluorescence assay relative to control. The method in brief:
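Human 20S constitutive proteasome, 0.3 nM, was preincubated 15 min with compound (0.001-50 μM) in pH 8 Tris-HCl 20 mM, 10% glycerol, 0.01% SDS, 2% DMSO. Z-LLE-βNA at 50 μM was added. βNA fluorescence (ex 340/em 404 nm) was monitored 45 min at 37 °C against an untreated control.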
The compound `C[C@H](NC(=O)[C@H](Cc1ccc(OCc2ccccc2)cc1)NC(=O)OC(C)(C)C)C(=O)N[C@@H](C[C@]1(O)C(=O)Nc2ccccc21)C(=O)NCCC1CCCCC1` yielded an inhibition of more than 85%.

Regarding `C[C@H](O)[C@@H](NC(=O)OCc1ccccc1)C(=O)N[C@@H](C[C@]1(O)C(=O)Nc2ccccc21)C(=O)NCc1ccccc1`, the inhibition is 20%.

`COC(=O)CCNC(=O)[C@H](C[C@]1(O)C(=O)Nc2ccccc21)NC(=O)[C@H](C)NC(=O)[C@H](Cc1ccc(OCc2ccccc2)cc1)NC(=O)OC(C)(C)C` returned an inhibition of 15%.

A further test deals with T7, Proteasome subunit beta type-9 (Homo sapiens) (UniProt P28065).
T7 sequence (whole entry): T5 sequence (P28065 whole entry)
As to the kind of experiment: Inhibition of human 20S immunoproteasome beta-1 at 50 uM using Ac-PAL-AMC as substrate incubated for 15 mins measured for 45 mins by fluorescence assay relative to control. The method in brief:
as §2
`C[C@H](NC(=O)[C@H](Cc1ccc(OCc2ccccc2)cc1)NC(=O)OC(C)(C)C)C(=O)N[C@@H](C[C@]1(O)C(=O)Nc2ccccc21)C(=O)NCCC1CCCCC1` came in with an inhibition of more than 85%.

Regarding `C[C@H](O)[C@@H](NC(=O)OCc1ccccc1)C(=O)N[C@@H](C[C@]1(O)C(=O)Nc2ccccc21)C(=O)NCc1ccccc1`, the inhibition is more than 85%.

In turn, `COC(=O)CCNC(=O)[C@H](C[C@]1(O)C(=O)Nc2ccccc21)NC(=O)[C@H](C)NC(=O)[C@H](Cc1ccc(OCc2ccccc2)cc1)NC(=O)OC(C)(C)C` came in with an inhibition of 17%.

In another test the target is T8, Proteasome subunit beta type-10 (Homo sapiens, UniProt P40306).
T8 sequence (P40306 whole entry): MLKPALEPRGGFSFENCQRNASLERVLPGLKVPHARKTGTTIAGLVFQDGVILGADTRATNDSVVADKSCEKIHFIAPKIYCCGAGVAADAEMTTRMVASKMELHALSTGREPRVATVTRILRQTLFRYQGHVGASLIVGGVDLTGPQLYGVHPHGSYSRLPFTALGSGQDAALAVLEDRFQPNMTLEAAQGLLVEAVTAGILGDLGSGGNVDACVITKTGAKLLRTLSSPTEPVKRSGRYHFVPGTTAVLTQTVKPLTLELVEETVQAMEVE
In words: Inhibition of human 20S immunoproteasome beta-2 using BocLRR-AMC as substrate incubated for 15 mins measured for 45 mins by fluorescence assay.
In turn, `COC(=O)CCNC(=O)[C@H](C[C@]1(O)C(=O)Nc2ccccc21)NC(=O)[C@H](C)NC(=O)[C@H](Cc1ccc(OCc2ccccc2)cc1)NC(=O)OC(C)(C)C` had an IC50 of 106 µM.

A further test addresses Proteasome Macropain subunit (Homo sapiens) (UniProt P49721). As to the kind of experiment: Inhibition of human 20S constitutive proteasome beta-2 at 50 uM using BocLRR-AMC as substrate incubated for 15 mins measured for 45 mins by fluorescence assay relative to control. The procedure, abridged: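 Purified human 20S proteasome (cCP or iCP), 0.3 nM, preincubated 15 min with compound (0.001-50 μM) in pH 8 buffer of 20 mM Tris-HCl, 10% glycerol, 0.005% Triton X-100, 2% DMSO. Then Boc-LRR-AMC at 50 μM was added. AMC fluorescence (ex 360/em 460 nm) was followed 45 min at 37 °C. Activity is relative to an untreated control.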
For `C[C@H](NC(=O)[C@H](Cc1ccc(OCc2ccccc2)cc1)NC(=O)OC(C)(C)C)C(=O)N[C@@H](C[C@]1(O)C(=O)Nc2ccccc21)C(=O)NCCC1CCCCC1`, the inhibition turned out to be 36%.

For `C[C@H](O)[C@@H](NC(=O)OCc1ccccc1)C(=O)N[C@@H](C[C@]1(O)C(=O)Nc2ccccc21)C(=O)NCc1ccccc1`, the inhibition result is “inactive”.

For the compound `COC(=O)CCNC(=O)[C@H](C[C@]1(O)C(=O)Nc2ccccc21)NC(=O)[C@H](C)NC(=O)[C@H](Cc1ccc(OCc2ccccc2)cc1)NC(=O)OC(C)(C)C`, the inhibition turned out to be 14%.

The next test deals with T9, Proteasome subunit beta type-10 (Homo sapiens) (UniProt P40306).
T9 sequence (whole entry): T8 sequence (P40306 whole entry)
As to the kind of experiment: Inhibition of human 20S immunoproteasome beta-2 at 50 uM using BocLRR-AMC as substrate incubated for 15 mins measured for 45 mins by fluorescence assay relative to control.
The compound `C[C@H](NC(=O)[C@H](Cc1ccc(OCc2ccccc2)cc1)NC(=O)OC(C)(C)C)C(=O)N[C@@H](C[C@]1(O)C(=O)Nc2ccccc21)C(=O)NCCC1CCCCC1` displayed an inhibition of 19%.

In the case of `C[C@H](O)[C@@H](NC(=O)OCc1ccccc1)C(=O)N[C@@H](C[C@]1(O)C(=O)Nc2ccccc21)C(=O)NCc1ccccc1`, the inhibition result is “inactive”.

On to `COC(=O)CCNC(=O)[C@H](C[C@]1(O)C(=O)Nc2ccccc21)NC(=O)[C@H](C)NC(=O)[C@H](Cc1ccc(OCc2ccccc2)cc1)NC(=O)OC(C)(C)C`, for which the inhibition was more than 85%.
